Assay results reported in PubChem BioAssay.
The source made the active and inactive calls.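 Rule for the calls, unless noted: active = viability at or below 10% of carrier control in both of two separate runs; inconclusive = viability at or below 10% in only one of the two runs; inactive = the rest.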

Assays:
[1] = reducers of endogenous Her2 protein level, primary screen, SKBR3 breast tumor cells, AlphaScreen, ATP viability (AID 461;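 active = Her2 level under about 52% in both replicate screens, with viability over 70% of control, limit read from the data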;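 for Her2 level: lower value means less Her2 protein in the cells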;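 for viability: percent of carrier control wells set as 100% viability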); conditions: 18-24 h, measured here: SKBR3 viability, ATP luminescence, at 10 µM
[2] = biological target: Receptor tyrosine-protein kinase erbB-2 (Homo sapiens) (UniProt P04626); assay: as above; conditions: 18-24 h, at 10 µM, stronger effect = lower value
Sequence of Receptor tyrosine-protein kinase erbB-2 (Homo sapiens) (P04626 whole entry, looked up): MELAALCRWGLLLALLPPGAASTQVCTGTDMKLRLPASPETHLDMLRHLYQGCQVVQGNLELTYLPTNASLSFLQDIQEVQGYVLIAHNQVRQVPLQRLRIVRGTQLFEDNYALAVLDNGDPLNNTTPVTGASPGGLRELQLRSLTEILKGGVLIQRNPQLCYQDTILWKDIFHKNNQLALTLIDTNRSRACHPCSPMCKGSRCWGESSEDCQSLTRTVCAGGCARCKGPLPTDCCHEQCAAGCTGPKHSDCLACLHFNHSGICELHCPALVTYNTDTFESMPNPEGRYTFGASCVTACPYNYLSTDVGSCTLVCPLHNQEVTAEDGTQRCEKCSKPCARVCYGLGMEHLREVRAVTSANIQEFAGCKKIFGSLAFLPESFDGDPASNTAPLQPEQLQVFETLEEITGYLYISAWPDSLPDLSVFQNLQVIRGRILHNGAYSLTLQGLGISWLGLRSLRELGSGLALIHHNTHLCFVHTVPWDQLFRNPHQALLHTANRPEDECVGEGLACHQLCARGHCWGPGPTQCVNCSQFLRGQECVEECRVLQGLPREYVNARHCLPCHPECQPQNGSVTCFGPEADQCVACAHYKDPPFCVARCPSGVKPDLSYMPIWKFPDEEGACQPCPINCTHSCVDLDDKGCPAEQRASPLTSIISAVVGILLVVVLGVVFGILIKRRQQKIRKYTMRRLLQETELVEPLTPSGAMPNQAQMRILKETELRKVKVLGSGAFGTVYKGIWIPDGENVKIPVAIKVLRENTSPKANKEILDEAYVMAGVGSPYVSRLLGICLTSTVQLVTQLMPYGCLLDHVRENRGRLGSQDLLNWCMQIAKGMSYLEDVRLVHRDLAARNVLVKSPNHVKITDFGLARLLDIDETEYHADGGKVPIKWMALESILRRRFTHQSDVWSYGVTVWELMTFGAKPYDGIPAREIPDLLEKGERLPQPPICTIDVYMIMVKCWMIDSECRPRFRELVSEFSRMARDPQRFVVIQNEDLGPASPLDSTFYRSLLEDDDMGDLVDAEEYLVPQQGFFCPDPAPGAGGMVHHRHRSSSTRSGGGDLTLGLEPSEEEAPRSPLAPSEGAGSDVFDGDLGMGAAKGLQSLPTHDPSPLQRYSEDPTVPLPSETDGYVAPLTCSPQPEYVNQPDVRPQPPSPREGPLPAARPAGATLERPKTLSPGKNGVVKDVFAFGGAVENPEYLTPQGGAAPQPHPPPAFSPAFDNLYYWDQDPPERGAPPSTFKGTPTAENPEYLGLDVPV

[3] = SK-BR-3 cell growth inhibitors, pilot screen, 24 h, human (AID 572); conditions: SK-BR-3 viability, CellTiter-Glo luminescence, at 10 µM, stronger effect = lower value;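 note: compound exposure lasted between 18 and 24 h rather than exactly 24 h; 100% = carrier-treated control wells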
[4] = HUVEC growth inhibition – cell-based, human, primary screen (AID 575;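 active = viability at or below 30% in both replicate assays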;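 note: 100% = median of untreated cell wells with 0.1% DMSO on each plate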); conditions: HUVEC proliferation, CellTiter-Glo luminescence, 72 h; at 10 µM; stronger effect = lower value
Method in brief: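 Test system – primary HUVEC, no more than 12 passages · Dosing – one dose, 10 µM final, 0.1% DMSO · Times – 72 h treatment at 37 °C · Measured by – ATP-based CellTiter-Glo luminescent read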

[5] = growth inhibitors of H69AR lung tumor, primary screen, human, duplicate replicates (AID 580;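 active = viability at or under a set limit in both replicates, limit being median viability minus 3 SD, cut at about 48% in these data, passing the limit was not always enough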;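 note: 100% = mean luminescence of untreated wells and 0% = no signal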); conditions: H69AR lung tumor cells viability, ATP luminescence, 72 h; at 10 µM; stronger effect = lower value
[6] = reversal of MRP1-mediated doxorubicin resistance, pilot screen, H69AR cells, doxorubicin co-treatment (AID 601;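 active = viability loss from added drug above about 55%, and viability with drug at most 40%, in both replicates, limit read from the data, passing the limit was not always enough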); conditions: CellTiter-Glo, 72 h, at 10 µM; for differential viability (reversal): stronger effect = higher value
[7] = 384-well plate pilot, post-Golgi transport modulator project, inhibition of yeast transport mutant growth (AID 636; in the data active = inhibition above about 31%); conditions: absorbance 615 nm, about 18 h, stronger effect = higher value
[8] = growth suppression of yeast trafficking mutant, preliminary HTS, modulators of trafficking downstream of Golgi apparatus project, 1536-format plate, OD 615 nm (AID 637; in the data active = inhibition above about 30%); conditions: yeast transport mutant growth, absorbance 615 nm, 18 h; stronger effect = higher value
[9] = H69AR cells + 2 uM doxorubicin, measured here: viability with 2 uM doxorubicin, stronger effect = lower value
[10] = H69AR cells, compound alone cytotoxicity

Row | SMILES | viability [1] [%] | Her2 level [2] | viability [3] | viability [4] | viability [5] | differential viability (reversal) ([6]; H69AR cells + 2 uM doxorubicin) | viability [6, 9] [%] | viability [6, 10] [%] | inhibition [7] | inhibition [8]
1 | O=S(=O)(NCc1ccccc1)c1ccc2c(c1)OCCO2 | 124 | 110% (inactive) | 124% (inactive) | 97.1% (inactive) | 76.8% (inactive) | -7.4% (inactive) | 84.2 | 76.8 | -3.9% (inactive) | -2.7% (inactive)
2 | CN1CCN(CC(=O)Nc2ccc(Cl)cc2Cl)CC1 | 85.5 | 95% (inactive) | 85.5% (inactive) | 91.6% (inactive) | 93.8% (inactive) | 3.29% (inactive) | 90.5 | 93.8 | -3.29% (inactive) | 2.74% (inactive)
3 | Cc1ccc(SCCNS(=O)(=O)c2ccc(F)cc2)cc1 | 85 | 112% (inactive) | 85% (inactive) | 78.8% (inactive) | 105% (inactive) | 13.5% (inactive) | 91.1 | 105 | -6.8% (inactive) | -2.42% (inactive)
4 | Clc1ccc(Cl)c(-c2ccc(/C=N/c3ncn[nH]3)o2)c1 | 105 | 81% (inactive) | 105% (inactive) | 64.5% (inactive) | 72.8% (inactive) | -11.9% (inactive) | 84.8 | 72.8 | -6.8% (inactive) | 4.59% (inactive)
5 | COc1ccccc1CN1CCCC(C(=O)N(C)Cc2ccccc2)C1 (stereo not given) | 70 | 116% (inactive) | 70% (inactive) | 99.1% (inactive) | 81.1% (inactive) | 3.71% (inactive) | 77.4 | 81.1 | -0.77% (inactive) | 5% (inactive)
6 | COCCCNS(=O)(=O)c1ccc2c(c1)CCN2C(C)=O | 97 | 99% (inactive) | 97% (inactive) | 102% (inactive) | 87.1% (inactive) | -17.4% (inactive) | 105 | 87.1 | -0.13% (inactive) | -0.32% (inactive)
7 | COc1ccccc1C(=O)Nc1ccc(S(=O)(=O)N2CCOCC2)cc1 | 104 | 104% (inactive) | 104% (inactive) | 92.9% (inactive) | 93.2% (inactive) | -0.52% (inactive) | 93.7 | 93.2 | -2.89% (inactive) | 4.59% (inactive)
8 | CCn1nc(C(=O)OCC(=O)N2CCc3ccccc32)c2ccccc2c1=O | 99.5 | 106% (inactive) | 99.5% (inactive) | 88.2% (inactive) | 96.8% (inactive) | 2.27% (inactive) | 94.6 | 96.8 | 1.41% (inactive) | -11.2% (inactive)
9 | COC(=O)c1ccc(COc2ncnc3c(Cl)cc(Cl)cc23)o1 | 102 | 100% (inactive) | 102% (inactive) | 95.4% (inactive) | 85.9% (inactive) | 18.5% (inactive) | 67.4 | 85.9 | -8.16% (inactive) | -2.73% (inactive)
10 | O=C(O)C1CCCN1S(=O)(=O)c1ccc2ccccc2c1 (stereo not given) | 106 | 110% (inactive) | 106% (inactive) | 101% (inactive) | 95.6% (inactive) | -12% (inactive) | 108 | 95.6 | 0.27% (inactive) | 9.51% (inactive)
11 | CCOC(=O)c1cccc(NC(=O)CSc2nnc(C3CCCCC3)n2C)c1 | 91 | 89% (inactive) | 91% (inactive) | 92.3% (inactive) | 91.3% (inactive) | 6.58% (inactive) | 84.7 | 91.3 | -6.22% (inactive) | -0.95% (inactive)
12 | COCCNC(=O)CN(C)S(=O)(=O)c1ccc2c(c1)OCCO2 | 107 | 102% (inactive) | 107% (inactive) | 104% (inactive) | 100% (inactive) | 12% (inactive) | 88.2 | 100 | -4.8% (inactive) | -2.26% (inactive)
13 | CS(=O)(=O)c1ccc2nc(NC(=O)CCC(=O)c3cccs3)sc2c1 | 91 | 102% (inactive) | 91% (inactive) | 87.5% (inactive) | 69.8% (inactive) | -4.38% (inactive) | 74.2 | 69.8 | -1.05% (inactive) | 4.35% (inactive)
14 | N#CCCn1ccc(NC(=O)c2ccc(Cl)cc2)n1 | 79 | 87.5% (inactive) | 79% (inactive) | 102% (inactive) | 97% (inactive) | 8.88% (inactive) | 88.1 | 97 | -5.27% (inactive) | -0.66% (inactive)
15 | Cc1cc(=O)oc2ccc(OCC(=O)N3CCC(C)CC3)cc12 | 87 | 90% (inactive) | 87% (inactive) | 92.3% (inactive) | 96.3% (inactive) | 5.65% (inactive) | 90.7 | 96.3 | -1.05% (inactive) | 1.15% (inactive)
16 | CCCn1nnnc1SCC(=O)c1ccc2c(c1)OCCO2 | 90 | 108% (inactive) | 90% (inactive) | 110% (inactive) | 106% (inactive) | 13.4% (inactive) | 92.8 | 106 | 2.67% (inactive) | 10.7% (inactive)

Row | SMILES | viability [1] [%] | Her2 level [2] | viability [3] | viability [4] | viability [5] | differential viability (reversal) ([6]; H69AR cells + 2 uM doxorubicin) | viability [6, 9] [%] | viability [6, 10] [%] | inhibition [7] | inhibition [8]
17 | CNC(=O)c1ccc(N(Cc2ccccc2C)S(C)(=O)=O)cc1 | 98 | 102% (inactive) | 98% (inactive) | 102% (inactive) | 93.6% (inactive) | 0.93% (inactive) | 92.7 | 93.6 | -3.87% (inactive) | -2.95% (inactive)
18 | Cc1cc(C(=O)O)ccc1-n1c(C)ccc1C | 100 | 92% (inactive) | 100% (inactive) | 89.6% (inactive) | 93.2% (inactive) | 1.35% (inactive) | 91.8 | 93.2 | 1.32% (inactive) | -4.52% (inactive)
19 | CCn1c(SCC(=O)c2ccc3c(c2)OCCO3)nnc1-c1ccco1 | 102 | 95% (inactive) | 102% (inactive) | 111% (inactive) | 98.6% (inactive) | 0.66% (inactive) | 97.9 | 98.6 | -4% (inactive) | -0.65% (inactive)
20 | C=CCN1C(=O)C2(c3ccccc31)C1CCCC=C1C(C#N)=C(N)C2(C#N)C#N (stereo not given) | 81 | 82% (inactive) | 81% (inactive) | 62.7% (inactive) | 76.4% (inactive) | -13.9% (inactive) | 90.3 | 76.4 | 2.53% (inactive) | 26.8% (inactive)
21 | O=C(CSc1nnnn1-c1ccc2c(c1)OCO2)NCc1cccs1 | 88 | 90.5% (inactive) | 88% (inactive) | 93.2% (inactive) | 86.8% (inactive) | -7.04% (inactive) | 93.8 | 86.8 | -5.68% (inactive) | -1.64% (inactive)
22 | Cn1cccc1Cc1nnc(SCC(=O)Nc2ccccc2F)n1-c1ccc(F)cc1 | 87.5 | 99.5% (inactive) | 87.5% (inactive) | 103% (inactive) | 98.2% (inactive) | -2.87% (inactive) | 101 | 98.2 | -1.28% (inactive) | -6.5% (inactive)
23 | CC(NC(=O)c1ccccc1NC(=O)c1ccco1)C(=O)O (stereo not given) | 106 | 68% (inactive) | 106% (inactive) | 89% (inactive) | 86.7% (inactive) | 2.01% (inactive) | 84.7 | 86.7 | -2.63% (inactive) | 2.1% (inactive)
24 | CCNC(=O)CC1C(=O)N(c2ccc(F)cc2)C(=O)N1CCC(C)C (stereo not given) | 103 | 80.5% (inactive) | 103% (inactive) | 98.4% (inactive) | 92.9% (inactive) | 8.4% (inactive) | 84.5 | 92.9 | 0.66% (inactive) | -3.64% (inactive)
25 | Cc1ccc(C)c(/C(O)=C2\C(=O)C(=O)N(CCCN3CCOCC3)C2c2cccnc2)c1 (stereo not given) | 99 | 101% (inactive) | 99% (inactive) | 91.4% (inactive) | 90.2% (inactive) | -5.11% (inactive) | 95.3 | 90.2 | -3.59% (inactive) | -2.33% (inactive)
26 | Cc1[nH]n2c(=O)cc(Cc3ccccc3)nc2c1C#N | 97.5 | 80% (inactive) | 97.5% (inactive) | 97.1% (inactive) | 81.5% (inactive) | -10.1% (inactive) | 91.6 | 81.5 | -2.89% (inactive) | -1.45% (inactive)
27 | CC1=C(C(=O)OC2CCCCC2)C(c2cccnc2)n2ncnc2N1 (stereo not given) | 104 | 66.5% (inactive) | 104% (inactive) | 105% (inactive) | 81.8% (inactive) | -8.64% (inactive) | 90.4 | 81.8 | -6.58% (inactive) | -5.83% (inactive)
28 | O=C(O)C1C2CCC(O2)C1C(=O)NCCC1=CCCCC1 (stereo not given) | 78.5 | 118% (inactive) | 78.5% (inactive) | 34.2% (inactive) | 57.8% (inactive) | -9.07% (inactive) | 66.8 | 57.8 | 0% (inactive) | 0.5% (inactive)
29 | CC1CCC2C(C1)c1sc(=O)[nH]c1SC2(C)C (stereo not given) | 85 | 111% (inactive) | 85% (inactive) | 60.5% (inactive) | 106% (inactive) | 2.79% (inactive) | 103 | 106 | 0.9% (inactive) | 13.2% (inactive)
30 | CCOc1ccc(-c2nnn(CC(=O)N3CCN(c4ccc(F)cc4)CC3)n2)cc1OCC | 111 | 102% (inactive) | 111% (inactive) | 76% (inactive) | 81.9% (inactive) | -10.1% (inactive) | 92 | 81.9 | -2.93% (inactive) | -0.33% (inactive)
31 | CC(=O)NC(Cc1c[nH]c2ccccc12)C(=O)OCC(=O)Nc1cc(C)on1 (stereo not given) | 91.5 | 117% (inactive) | 91.5% (inactive) | 101% (inactive) | 97% (inactive) | 11% (inactive) | 86 | 97 | 3.46% (inactive) | -7.83% (inactive)
32 | CCOC(=O)c1c(C)[nH]c(C(=O)Cn2c(=O)oc3ccccc32)c1C | 102 | 93.5% (inactive) | 102% (inactive) | 108% (inactive) | 89.5% (inactive) | 2.91% (inactive) | 86.6 | 89.5 | -3.97% (inactive) | 0.33% (inactive)
